# Laboratory results taken from ChEMBL document CHEMBL1147089, “Protein protein interaction inhibition (2P2I) combining high throughput and virtual screening: Application to the HIV-1 Nef protein” (Proc Natl Acad Sci U S A, 2007).
# The source made the active and inactive calls. The rule behind the calls is not given here.
# Columns and labels:
# COS-7 [1] = assay: Inhibition of HIV1 Nef-SH3Hck interaction in COS7 cells at 20 uM after 36 hrs by mammalian two-hybrid assay; format: cell-based; settings: Human immunodeficiency virus 1
# Method in brief: (§1)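 Firefly luciferase reports interaction, Renilla luciferase (from GAL4–SH3Hck construct) normalizes transfection and viability; inhibition from reduced LucFF:LucRN ratio. Dose series 2–32 μM; screening at 20 μM.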
# [2] = target: T1, DNA-binding protein inhibitor ID-1 (Homo sapiens) (UniProt P41134); assay: Reduction of Id-MyoD interaction in COS7 cells at 32 uM after 36 hrs by mammalian two-hybrid assay; format: cell-based; parameters: scale not given: the % may be the effect or the level left; settings: COS-7
# T1 sequence (whole entry): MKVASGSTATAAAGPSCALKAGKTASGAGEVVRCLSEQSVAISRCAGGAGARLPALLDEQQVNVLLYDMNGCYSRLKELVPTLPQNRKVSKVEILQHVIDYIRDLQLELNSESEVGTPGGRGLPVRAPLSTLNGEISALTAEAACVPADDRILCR
# Method in brief: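 Specificity counterscreen: Id–MyoD mammalian two-hybrid in COS7 cells, compounds at 2, 4, 8, 16, 32 μM for 36 h; read-out as normalized firefly:Renilla luciferase ratio.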
# [3] = system: Human immunodeficiency virus 1; assay: Reduction in HIV1 Nef-mediated CD4 down regulation in human PBMC after 3 hrs
# [4] = Toxicity against african green monkey COS7 cells assessed as cell viability upto 100 uM; format: cell-based; settings: chlorocebus aethiops, cos-7
# [5] = Binding affinity to HIV1 Nef by isothermal titration calorimetry method; parameters: species or system Human immunodeficiency virus 1
# Method in brief: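 Nef57–205 dialyzed in ITC buffer (20 mM Hepes pH 7.0, 100 mM NaCl, 5% DMSO), 15–25 μM in cell; inhibitor 300–400 μM in same buffer (DMSO 5%) injected 10–15 μl every 300 s at 25°C; heat of dilution into buffer alone subtracted; apparent KD from titration.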
# COS-7 [6] = assay: Reduction of HIV1 Nef-SH3Hck protein interaction in COS7 cells assessed as reduction of LucFF:LucRN ratio at 32 uM after 36 hrs by mammalian two-hybrid assay; format: cell-based; parameters: scale not given: the % may be the effect or the level left; settings: Human immunodeficiency virus 1; method in brief: as §1
# [7] = system: Human immunodeficiency virus 1; assay: Reduction of HIV1 Nef-mediated MHC class 1 down regulation in human PBMC after 3 hrs
# [8] = system: Human immunodeficiency virus 1; assay: Reduction of HIV1 Nef-SH3Hck protein interaction at 0.1 uM by GST pull-down method
compound,measurement,setting,value
c1ccc(/C(=N/Nc2nc3ccccc3s2)c2ccccn2)cc1.c1ccc(/C(=N\Nc2nc3ccccc3s2)c2ccccn2)cc1,inhibition,COS-7 [1],57.2%
O=C(O)CCC(=O)c1ccc2ccc3cccc4ccc1c2c34,inhibition,COS-7 [1],58.4%
CC(C)(C)c1ccc(OC(=O)Nc2ccc(O)c(C(=O)O)c2)cc1,Activity,[2],17%
same,Activity,[3],inactive
same,Activity,[4],Non-toxic
same,Kd,[5],1800 nM
same,Activity,COS-7 [6],77%
same,Activity,[7],Dose-dependent effect
same,Activity,[8],Active
same,inhibition,COS-7 [1],73.4%
O=C(O)CCCc1ccc2ccc3ccccc3c2c1,Kd,[5],6700 nM
same,inhibition,COS-7 [1],63.2%
Cc1cc(OCc2nc(N)nc(N)c2-c2ccc(Cl)c(Cl)c2)ccc1[N+](=O)[O-],inhibition,COS-7 [1],57.5%
CN(C)c1ccc2nc3c(C(=O)O)cc(=O)c(O)c-3oc2c1,Kd,[5],1300 nM
same,inhibition,COS-7 [1],80.4%
COc1cc2ccccc2c2cc([N+](=O)[O-])oc12,Kd,[5],11000 nM
same,inhibition,COS-7 [1],53.8%
CC(C)(C)c1ccc(OCC(=O)Nc2cccc(C(=O)O)c2)cc1,Activity,[4],Non-toxic
same,Kd,[5],980 nM
same,inhibition,COS-7 [1],75%
